This is an account of results in publication PMC2900601 (Cell, 2009).

Where a chain is given by its changes, count along the chain named. Where two headings read alike, the source gives them in different places. Where no end group is shown, it is not given here. [ ]: non-standard residue; d: D form. pT = C[C@@H](OP(=O)(O)O)[C@H](N)C(=O)O; pS = N[C@@H](COP(=O)(O)O)C(=O)O

The target in test [1] is Schizosaccharomyces pombe Nbs1 N-terminal FHA/BRCT-repeat fragment (1-324) (Schizosaccharomyces pombe) (UniProt O43070). Briefly: ITC. For orientation: In ITC the heat of successive injections is recorded.
Test [2] concerns the target human Nbs1 N-terminal FHA/BRCT-repeat fragment (1-382) (human) (UniProt O60934). Briefly: ITC.
The target of test [3] is T1, human Nbs1 (hNbs1) FHA/BRCT fragment (1-382) (Homo sapiens, UniProt O60934).
T1 sequence (O60934 1-382): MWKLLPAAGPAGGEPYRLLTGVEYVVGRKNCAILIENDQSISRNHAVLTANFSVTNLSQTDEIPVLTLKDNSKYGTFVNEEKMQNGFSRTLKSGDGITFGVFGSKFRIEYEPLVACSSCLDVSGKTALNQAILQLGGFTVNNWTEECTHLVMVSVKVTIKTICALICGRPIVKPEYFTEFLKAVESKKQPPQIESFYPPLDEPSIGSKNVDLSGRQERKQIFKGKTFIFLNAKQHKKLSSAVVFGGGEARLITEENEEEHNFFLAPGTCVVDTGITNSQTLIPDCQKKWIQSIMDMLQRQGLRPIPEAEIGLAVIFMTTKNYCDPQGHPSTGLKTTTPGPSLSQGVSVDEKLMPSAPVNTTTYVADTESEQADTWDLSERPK
Briefly: ITC of phosphopeptides with wild-type hNbs1 N-terminal fragment. It is filed as binding.

Test [4] addresses T2, spNbs1 FHA/BRCT2 region (1-324) (Schizosaccharomyces pombe, UniProt O43070).
T2 sequence (O43070 1-324): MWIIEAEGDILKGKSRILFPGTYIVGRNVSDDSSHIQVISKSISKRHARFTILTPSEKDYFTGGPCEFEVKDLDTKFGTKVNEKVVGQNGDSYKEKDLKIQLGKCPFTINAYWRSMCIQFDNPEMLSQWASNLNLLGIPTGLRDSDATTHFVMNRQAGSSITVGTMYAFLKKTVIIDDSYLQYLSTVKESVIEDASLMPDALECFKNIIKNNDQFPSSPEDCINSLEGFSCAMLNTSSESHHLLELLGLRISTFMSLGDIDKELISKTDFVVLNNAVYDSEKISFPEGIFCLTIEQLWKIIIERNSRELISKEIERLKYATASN
Briefly: ITC of phosphopeptides with wild-type spNbs1 N-terminal fragment. Type of test: binding. In short, it runs like this:
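Purified recombinant […] N-terminal fragment of S. pombe Nbs1 titrated by ITC with the same Mdc1 phosphothreonine peptide used for the human protein. An unphosphorylated peptide of identical sequence was also tested. Affinity was derived from the titration.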

A further test addresses T3, hNbs1 (1-382) R28A (human, UniProt O60934 1-382, R28A).
T3 sequence: T1 sequence (O60934 1-382) with R28A
Briefly: ITC.

Test [5] has as its target T4, human Nbs1 N-terminal FHA/BRCT-repeat fragment (1-382) (human, UniProt O60934 1-382).
T4 sequence: T1 sequence (O60934 1-382)
Briefly: ITC.

The target of a further test is T5, hNbs1 (1-382) K160M (human, UniProt O60934 1-382, K160M).
T5 sequence: T1 sequence (O60934 1-382) with K160M
Briefly: ITC.

The next test concerns the target T6, hNbs1 (1-382) S42A (human, UniProt O60934 1-382, S42A).
T6 sequence: T1 sequence (O60934 1-382) with S42A
Briefly: ITC.

The target in a further test is T7, spNbs1 (1-324) R27A (Schizosaccharomyces pombe, UniProt O43070 1-324, R27A).
T7 sequence: T2 sequence (O43070 1-324) with R27A
Briefly: ITC.

Turning to “Mdc1 pSDpTD motif di-phosphorylated peptide (Mdc1 residues 325-336) (from UniProt Q14676 325-336)”, the figures for the Kd in test [1] and in test [2] were 500 nM and 1000 nM, respectively. This molecule also yielded a stoichiometry N in [2] of over 1.

In [1], “Ctp1 peptide containing singly phosphorylated Thr-78” showed a Kd of 200 nM. For the molecule “Ctp1 Site 1 peptide phosphorylated only on pThr-79”, the fold weaker binding than the di-phosphorylated Site 1 peptide in test [1] came out at 8 fold. Molecule “Ctp1 Site 1 di-phosphorylated peptide (pSer-77/pThr-79)” displayed a fold weaker binding than the di-phosphorylated Site 2 peptide in test [1] of 30 fold. For the molecule Mdc1 SDpTD mono-phosphorylated peptide, in test [2], the fold reduced affinity against the di-phosphorylated Mdc1 peptide came to 17 fold.

“Ctp1 Site 2 di-phosphorylated peptide (pSer-87 and pThr-89)”: the Kd in test [1] is 50 nM. Molecule “Ctp1 Site 2 peptide phosphorylated only on pThr-89” yielded a fold weaker binding than the di-phosphorylated Site 2 peptide in test [1] of 10 fold.

In the case of “pSDTD: Mdc1 peptide of the same sequence in which the threonine was not phosphorylated (GFID[pS]DTDAEEE)”, the “binding to hNbs1 (in words)” value is given as “neither spNbs1 nor hNbs1 bound” in [3] and “lack of hNbs1 interactions” in test [3] (listed as mono-phosphorylated pSDTD). Also, the “binding to spNbs1 (in words)” value in [4] was “neither spNbs1 nor hNbs1 bound”. For the molecule FID[pS]D[pT]DVEEE [di-phosphorylated peptide with a core consensus of all six Mdc1 motifs (FIDpSDpTDVEEE)], the “fold reduction of stoichiometry against wild-type hNbs1” value in the test with hNbs1 (1-382) R28A, with hNbs1 (1-382) K160M and with hNbs1 (1-382) S42A was about 2 fold each time. The “stoichiometry N” value in test [5] was over 1. In the case of GFID[pS]D[pT]DAEEE [Mdc1 pSDpTD motif di-phosphorylated peptide (Mdc1 residues 325-336)], the “fold reduction of apparent binding affinity against wild-type spNbs1” value with spNbs1 (1-324) R27A is about 100 fold.

Usually Kd stands for the free concentration of one partner at which half of the binding sites on the other are occupied at equilibrium, for simple one-to-one binding. A higher Kd goes with a looser complex. As a reminder, the stoichiometry N is a count of units in the complex or per binding partner.
